We go through 167 variants from the RNAGym collection of RNA variant scans (doi:10.1002/anie.201605470).

The labels stand for the following.
B1: Osa-1-4 twister ribozyme (parent)
chain: CCGCCUAACACUGCCAAUGCCGGUCCCAAGCCCGGAUAAAAGUGGAGGGGGCGG

The data set covers variants of B1. As to the kind of experiment: self-cleavage, relative activity (ratio to wild type); higher = more cleavage; co-transcriptional. An outline of the steps: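 Relative activity is the fraction cleaved divided by that of the wild-type ribozyme. The library came from a DNA template for a 54-nucleotide Oryza sativa twister ribozyme, doped at the 48 positions downstream of the cleavage site with 97 % wild-type base and 1 % of each other base. After 2 h of in vitro transcription at 37 °C with co-transcriptional self-cleavage, the RNA was reverse-transcribed with a template-switching oligonucleotide, amplified by PCR and deep-sequenced, and reads with or without upstream sequence gave the cleavage status.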
Regarding A36U G50U, the self-cleavage was found to be 1.03. Take A36U G50C: the self-cleavage was found to be 1.06.

As for A36U G50A, the self-cleavage was 0.87. Regarding A36G G53A, the self-cleavage came to 0.95. Under A36G G53U stands 0.61; under A36G G53C, 0.13. The value for A38C C31A was 0.04; that for A38C C31G was 0.09. With A38C C31U, the self-cleavage turned out to be 0.89. Under A36G G50U stands 1.04; under A36G G50C, 1.04; under A36G G50A, 0.76. The value for A36U C11G was 0.72; that for A36U C11A was 0.87; that for A36U C11U was 0.94. Turning to A38C A46U, the self-cleavage was determined as 0.07.

A38C A46G: the self-cleavage amounted to 0.06. As to A38C A46C, the self-cleavage is 0.04. Under A38C C52G stands 1.03. Under A38C C52U stands 1.03; under A38C C52A, 1. As for A38C C27U, the self-cleavage was 0.18.

For the variant A38C C27A, the self-cleavage turned out to be 0.18. On to A38C C27G, for which the self-cleavage came out at 0.06. Regarding A38C C32U, the self-cleavage came out at 0.13. The value for A38C C32G was 0.09. The value for A38C C32A was 0.09; that for A36G C31A was 0.04; that for A36G C31G was 0.16.

Turning to A36G C31U, the self-cleavage is 1.01.

As for A36G G23C, the self-cleavage turned out to be 0.07. For A36G G23A, the self-cleavage stood at 0.62. The value for A36G G23U was 0.13; that for A38C C25G was 0.06. Under A38C C25U stands 0.88; under A38C C25A, 0.07; under A36G C25U, 0.94.

Regarding A36G C25A, the self-cleavage was 0.22.

Regarding A36G C25G, the self-cleavage amounted to 0.13. Under A38C G23U stands 0.07. As for A38C G23C, the self-cleavage was 0.04. Under A38C G23A stands 0.1; under A36U U18G, 0.88. A36U U18A: the self-cleavage came to 0.97. The value for A36U U18C was 0.98; that for U37A U43G was 0.43; that for U37A U43C was 0.44.

Turning to U37A U43A, the self-cleavage was determined as 0.76.

With A36G G13C, the self-cleavage amounted to 0.03.

As for A36G G13A, the self-cleavage was 0.24. For the variant A36G G13U, the self-cleavage came out at 0.03. For A36U C31G, the self-cleavage came out at 0.07. For A36U C31U, the self-cleavage was 0.95.

In the case of A36U C31A, the self-cleavage came to 0.03. For the variant A38C G49U, the self-cleavage is 0.1. On to A38C G49A, for which the self-cleavage was determined as 0.1. A38C G49C: the self-cleavage came to 0.06.

In the case of A36U G44A, the self-cleavage worked out at 0.97.

Regarding A36U G44U, the self-cleavage turned out to be 0.96. Under A36U G44C stands 1.03; under A38C G44A, 0.99; under A38C G44C, 0.97. For A38C G44U, the self-cleavage amounted to 0.93. For A36G U43C, the self-cleavage was found to be 0.74. The value for A36G U43A was 0.92. In the case of A36G U43G, the self-cleavage was 0.64. For the variant A36U G47A, the self-cleavage was 0.32. Under A36U G47C stands 0.13; under A36U G47U, 0.31; under A36G G35C, 0.93. Consider A36G G35A, for which the self-cleavage is 0.92.

As to A36G G35U, the self-cleavage was 0.91. The value for A36G G22A was 1.01. For the variant A36G G22U, the self-cleavage amounted to 0.57. The value for A36G G22C was 0.07; that for U37G U43C was 0.52.

U37G U43A: the self-cleavage was found to be 0.93. On to U37G U43G, for which the self-cleavage is 0.68. The value for U37C U43C was 0.38; that for U37C U43A was 0.96; that for U37C U43G was 0.66.

In the case of A36U U37A, the self-cleavage is 1.01.

For the variant A36U U37G, the self-cleavage was determined as 1.05. Under A36U U37C stands 1.07. Under A38C G13U stands 0.03; under A38C G13C, 0.03. For A38C G13A, the self-cleavage stood at 0.07. For A36U G51A, the self-cleavage amounted to 0.84.

With A36U G51U, the self-cleavage turned out to be 0.52. Regarding A36U G51C, the self-cleavage was 0.16.

A38C C9U: the self-cleavage is 0.78. In the case of A38C C9G, the self-cleavage was 0.83. The value for A38C C9A was 0.37; that for A36U G53C was 0.11. Under A36U G53A stands 0.94; under A36U G53U, 0.46; under A36G C33A, 0.14. A36G C33U: the self-cleavage stood at 0.94.

Consider A36G C33G, for which the self-cleavage was found to be 0.09. Under A36G C27A stands 0.38; under A36G C27U, 0.32.

Regarding A36G C27G, the self-cleavage came out at 0.13. Under U37A stands 0.79; under U37C, 1.04.

As to U37G, the self-cleavage amounted to 1.03.

For A36U G34C, the self-cleavage is 0.66. The value for A36U G34U was 0.84; that for A36U G34A was 0.86. Consider A36U A38G, for which the self-cleavage came to 1. Under A36U A38C stands 1.02; under A36U A38U, 0.97.

A38C G30A: the self-cleavage worked out at 0.05. The value for A38C G30U was 0.03; that for A38C G30C was 0.05; that for A38C C15A was 0.31.

With A38C C15U, the self-cleavage was determined as 0.57. With A38C C15G, the self-cleavage came to 0.11. With A36G G47C, the self-cleavage worked out at 0.2. The value for A36G G47U was 0.47; that for A36G G47A was 0.54; that for A36U was 1.03. The value for A36U G23A was 0.72; that for A36U G23C was 0.05. Under A36U G23U stands 0.18. Turning to A36U U12G, the self-cleavage came out at 0.64. Under A36U U12C stands 0.58; under A36U U12A, 0.99; under A36U C52U, 1.06. Regarding A36U C52A, the self-cleavage stood at 1.04. On to A36U C52G, for which the self-cleavage was 1.06. As for A36U C32U, the self-cleavage was 0.15.

As for A36U C32A, the self-cleavage came to 0.13. The value for A36U C32G was 0.12; that for A36G G19U was 0.99. Under A36G G19C stands 0.13. The value for A36G G19A was 0.8; that for A38C A41G was 0.69; that for A38C A41U was 1.

A38C A41C: the self-cleavage is 0.91.

On to A36U C26G, for which the self-cleavage was 0.08. On to A36U C26U, for which the self-cleavage stood at 1. Turning to A36U C26A, the self-cleavage worked out at 0.04. Under A36U C21U stands 1.04; under A36U C21G, 0.1; under A36U C21A, 0.91. Under A36U A39C stands 0.99; under A36U A39G, 0.98. Under A36U A39U stands 0.91; under A36U G49A, 0.19. With A36U G49U, the self-cleavage stood at 0.17. Under A36U G49C stands 0.07; under A38C G19A, 0.64.

On to A38C G19C, for which the self-cleavage came to 0.07.

As for A38C G19U, the self-cleavage is 0.33.

In the case of A38C A8C, the self-cleavage worked out at 0.07. Turning to A38C A8G, the self-cleavage worked out at 0.53. Under A38C A8U stands 0.28. As for A36U C33U, the self-cleavage was 0.89.

For A36U C33A, the self-cleavage is 0.24. Consider A36U C33G, for which the self-cleavage was determined as 0.08. The value for A38C C14U was 0.4.

For the variant A38C C14G, the self-cleavage was 0.08. For A38C C14A, the self-cleavage was found to be 0.09. A36U U24A: the self-cleavage stood at 0.27. For the variant A36U U24C, the self-cleavage turned out to be 0.45. The value for A36U U24G was 0.03; that for A36U A7U was 0.07.
